Test results from ChEMBL document CHEMBL1141853, “A cyclitol derivative as a replication inhibitor from the marine sponge Petrosia sp” (1999).
Converted amounts (≈) assume the structure as drawn. The source made the active and inactive calls. The rule behind the calls is not given here.

Key:
A549 = assay: Cytotoxicity against human A549 cells; assay type: functional; settings: read-out: ED50 (the source's name)
SK-OV-3 = assay: Cytotoxicity against human SKOV3 cells; assay type: functional; settings: read-out: ED50 (the source's name)
SK-MEL-2 = assay: Cytotoxicity against human SK-MEL-2 cells; assay type: functional; settings: read-out: ED50 (the source's name)
XF498 = assay: Cytotoxicity against human XF498 cells; assay type: functional; settings: read-out: ED50 (the source's name)
HCT-15 = assay: Cytotoxicity against human HCT-15 cells; assay type: functional; settings: read-out: ED50 (the source's name)
Simian virus 40 [1] = assay: Inhibition of SV40 DNA replication in human HeLa cells; assay type: functional, organism-based; settings: Betapolyomavirus macacae
Method in brief: (§1)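 Cell-free SV40 replication using HeLa cytosolic extract, SV40 T-Ag (0.6 µg) and SV40 origin pUC DNA (0.3 µg). Buffer is 40 mM creatine phosphate-di-Tris pH 7.7, creatine kinase, 7 mM MgCl2, 0.5 mM DTT, 4 mM ATP, rNTPs, dNTPs and 25 µM [3H]dTTP. Incubated 90 min at 37 °C; acid-insoluble radioactivity measured. Products separated on 1% agarose gel and autoradiographed.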

Simian virus 40 [2] = assay: Inhibition of SV40 DNA replication in human HeLa cells at 800 uM; assay type: functional; settings: Betapolyomavirus macacae, read-out: INH; method in brief: as §1
[3] = biological target: T1, DNA topoisomerase 1 (Homo sapiens) (UniProt P11387); assay: Inhibition of human DNA topoisomerase 1 assessed as effect on relaxation of superhelical plasmid
T1 sequence (whole entry): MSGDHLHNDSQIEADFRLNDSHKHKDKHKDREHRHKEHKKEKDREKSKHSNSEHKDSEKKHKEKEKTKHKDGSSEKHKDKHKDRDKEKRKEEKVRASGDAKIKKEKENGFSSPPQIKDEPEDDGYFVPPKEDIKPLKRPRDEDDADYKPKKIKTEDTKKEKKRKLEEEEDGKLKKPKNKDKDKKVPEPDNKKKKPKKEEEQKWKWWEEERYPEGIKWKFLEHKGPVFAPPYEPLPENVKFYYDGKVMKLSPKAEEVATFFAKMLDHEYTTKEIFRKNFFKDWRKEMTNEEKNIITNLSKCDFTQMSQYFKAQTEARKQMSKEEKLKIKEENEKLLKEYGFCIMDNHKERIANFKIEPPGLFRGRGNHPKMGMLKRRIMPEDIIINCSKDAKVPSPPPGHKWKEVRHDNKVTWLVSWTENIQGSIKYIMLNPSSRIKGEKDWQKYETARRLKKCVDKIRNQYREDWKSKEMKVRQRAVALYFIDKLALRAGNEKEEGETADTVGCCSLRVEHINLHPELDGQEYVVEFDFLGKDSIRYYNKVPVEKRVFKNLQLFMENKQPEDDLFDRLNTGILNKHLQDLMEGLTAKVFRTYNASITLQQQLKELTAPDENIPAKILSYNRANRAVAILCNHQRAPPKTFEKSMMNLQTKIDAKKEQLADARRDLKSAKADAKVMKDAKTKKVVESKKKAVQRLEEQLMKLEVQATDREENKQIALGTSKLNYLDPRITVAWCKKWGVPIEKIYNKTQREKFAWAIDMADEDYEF

Activity [3]: inactive
Compound: CCCCCCC(C)CCCCCCCCCOC[C@H](O)COC1[C@@H](O)[C@H](O)[C@@H](O)[C@@H]1O (stereo partly drawn) [SACROTRIDE A]
EC50 (A549): > 10 µg/mL | EC50 (SK-OV-3): 9.5 µg/mL (≈ 20.5 µM) | EC50 (SK-MEL-2): > 10 µg/mL | EC50 (XF498): 9.8 µg/mL (≈ 21.2 µM) | EC50 (HCT-15): 9.4 µg/mL (≈ 20.3 µM) | Activity (Simian virus 40 [1]): Dose-dependent effect | inhibition at 800 µM (Simian virus 40 [2]): > 90%
